The results in this text go back to ChEMBL document CHEMBL5257157, “Biological evaluation of novel amidino substituted coumarin-benzazole hybrids as promising therapeutic agents” (RSC Med Chem, 2023).

Some results are limits rather than exact numbers.

For one data set, the system named is Sindbis virus. Put plainly: Antiviral activity against Sindbis virus infected in human Huh-7 cells assessed as inhibition of virus-induced cytopathogenic effect incubated for 3 to 7 days by MTS assay. The data set is classed as functional, organism-based.
Data set [1] in a line: Cytotoxicity against human HEL 299 cells assessed as inhibition of cell growth incubated for 72 hrs by CellTiter96 Aqueous One Solution cell proliferation assay. The data set is classed as toxicity, cell-based.
The subject of another data set is Zika virus. The data set is described as follows: Antiviral activity against Zika virus Mr776 infected in human Huh-7 cells assessed as inhibition of virus-induced cytopathogenic effect incubated for 3 to 7 days by MTS assay. Type of data set: functional, organism-based. The settings on record: Mr776, Huh-7.
For the next data set, the system named is Human coronavirus OC43. Put plainly: Antiviral activity against HCoV-OC43 infected in human HEL 299 cells assessed as inhibition of virus-induced cytopathogenic effect incubated for 3 to 7 days by MTS assay. Type of data set: functional, organism-based. The settings on record: Betacoronavirus 1, HEL 299.
Data set [2] can be described thus: Antiviral activity against HCoV-NL63 infected in human Huh-7 cells assessed as inhibition of virus-induced cytopathogenic effect incubated for 3 to 7 days by MTS assay. Type of data set: functional, cell-based. The settings on record: Human coronavirus NL63, Huh-7.
A short description of data set [3]: Antioxidant activity assessed as DPPH radical scavenging activity incubated for 5 mins by absorbance based microplate reader analysis. Type of data set: functional. The essentials: (§1)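 Pure compounds tested in three colorimetric antioxidant assays, each run alongside the reference BHT. […] ABTS: direct reaction with ABTS•+ radical cation, reported as IC50. DPPH: scavenging of the stable DPPH radical by proton or electron donation, reported as IC50. FRAP: reducing power, expressed as mmolFe2+/mmolC.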

Another data set relates to Human alphaherpesvirus 1. The data set is described as follows: Antiviral activity against HSV-1 KOS infected in human HEL 299 cells assessed as inhibition of virus-induced cytopathogenic effect incubated for 3 to 7 days by MTS assay. Type of data set: functional, organism-based. The note with it: Human alphaherpesvirus 1, KOS.
The nature of data set [4]: Antiproliferative activity against human DND41 cells assessed as inhibition of cell growth incubated for 72 hrs by CellTiter96 Aqueous One Solution cell proliferation assay. The note with it: DND41, 72 h. Type of data set: functional, cell-based.
The subject of data set [5] is Respiratory syncytial virus. The data set is described as follows: Antiviral activity against RSV infected in human HEL 299 cells assessed as inhibition of virus-induced cytopathogenic effect incubated for 3 to 7 days by MTS assay. The data set is classed as functional, organism-based.
A further data set relates to Influenza B virus. The data set is described as follows: Antiviral activity against influenza B virus infected in dog MDCK cells assessed as inhibition of virus-induced cytopathogenic effect incubated for 3 to 7 days by MTS assay. The data set is classed as functional, organism-based.
The test system of another data set is Human coronavirus 229E. The data set is described as follows: Antiviral activity against HCoV-229E infected in human HEL 299 cells assessed as inhibition of virus-induced cytopathogenic effect incubated for 3 to 7 days by MTS assay. The data set is classed as functional, organism-based.
Another data set concerns NCI-H460. The data set is described as follows: Antiproliferative activity against human NCI-H460 cells assessed as inhibition of cell growth incubated for 72 hrs by CellTiter96 Aqueous One Solution cell proliferation assay. Type of data set: functional, cell-based. The note with it: NCI-H460, 72 h.
For the next data set, the system named is Z-138. Put plainly: Antiproliferative activity against human Z138 cells assessed as inhibition of cell growth incubated for 72 hrs by CellTiter96 Aqueous One Solution cell proliferation assay. Type of data set: functional, cell-based. The settings on record: Z-138, 72 h.
Another data set has as its system LN-229. Put plainly: Antiproliferative activity against human LN-229 cells assessed as inhibition of cell growth incubated for 72 hrs by CellTiter96 Aqueous One Solution cell proliferation assay. The data set is classed as functional, cell-based. The note with it: LN-229, 72 h.
The next data set has as its system HL-60. Put plainly: Antiproliferative activity against human HL-60 cells assessed as inhibition of cell growth incubated for 72 hrs by CellTiter96 Aqueous One Solution cell proliferation assay. The note with it: HL-60, 72 h. The data set is classed as functional, cell-based.
The subject of a further data set is K562. Put plainly: Antiproliferative activity against human K562 cells assessed as inhibition of cell growth incubated for 72 hrs by CellTiter96 Aqueous One Solution cell proliferation assay. Type of data set: functional, cell-based. The settings on record: K562, 72 h.
The nature of data set [6]: Antioxidant activity assessed as ABTS radical scavenging activity incubated for 5 mins by absorbance based microplate reader analysis. The data set is classed as functional. The essentials:
as §1

Data set [7] in a line: Antioxidant activity assessed as reduction of Fe3+ complex to Fe2+ analogue by measuring mmolFe2+/mmolc by FRAP assay. The data set is classed as functional. The essentials:
as §1

The next data set deals with Yellow fever virus. Put plainly: Antiviral activity against Yellow fever virus 17D infected in human Huh-7 cells assessed as inhibition of virus-induced cytopathogenic effect incubated for 3 to 7 days by MTS assay. The data set is classed as functional, organism-based.
A short description of data set [8]: Cytotoxicity against dog MDCK cells assessed as inhibition of cell growth incubated for 72 hrs by CellTiter96 Aqueous One Solution cell proliferation assay. The data set is classed as toxicity, cell-based, Canis lupus familiaris.
For a further data set, the system named is Huh-7. Put plainly: Cytotoxicity against human Huh-7 cells assessed as inhibition of cell growth incubated for 72 hrs by CellTiter96 Aqueous One Solution cell proliferation assay. The data set is classed as functional.
Another data set concerns CAPAN-1. The data set is described as follows: Antiproliferative activity against human CAPAN-1 cells assessed as inhibition of cell growth incubated for 72 hrs by CellTiter96 Aqueous One Solution cell proliferation assay. Type of data set: functional, cell-based. The note with it: CAPAN-1, 72 h.
For data set [9], the system named is Influenza A virus. Put plainly: Antiviral activity against influenza virus H3N2 infected in dog MDCK cells assessed as inhibition of virus-induced cytopathogenic effect incubated for 3 to 7 days by MTS assay. The data set is classed as functional, organism-based.
The subject of data set [10] is Influenza A virus. The data set is described as follows: Antiviral activity against influenza virus H1N1 infected in dog MDCK cells assessed as inhibition of virus-induced cytopathogenic effect incubated for 3 to 7 days by MTS assay. The data set is classed as functional, organism-based.
A further data set has as its system HCT-116. Put plainly: Antiproliferative activity against human HCT-116 cells assessed as inhibition of cell growth incubated for 72 hrs by CellTiter96 Aqueous One Solution cell proliferation assay. The note with it: HCT-116, 72 h. Type of data set: functional, cell-based.
Data set [11] in a line: Drug localization in nuclear membrane of human HEp-2 cells at 10 uM incubated for 3 hrs by confocal microscopy analysis. Type of data set: ADME, cell membranes. The settings on record: hep-2, 3 h. The method in brief:
(§2)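 Compound autofluorescence was imaged by fluorescence microscopy in Hep-2 cells (ATCC CCL-23). Cells were given 10 μM and incubated for 3 hours to allow cellular uptake before imaging. Localization to subcellular compartments was judged from the fluorescence pattern.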

The nature of data set [12]: Drug localization in nucleolus of human HEp-2 cells at 10 uM incubated for 3 hrs by confocal microscopy analysis. Type of data set: ADME, subcellular. The note with it: hep-2, 3 h. The essentials: as §2
Data set [13] in a line: Cytotoxicity against human PBMC cells assessed as reduction in cell viability at 20 uM measured after 72 hrs by CellTiter96 Aqueous One Solution cell proliferation assay. The data set is classed as toxicity, cell-based. The essentials:
(§3)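 Normal peripheral blood mononuclear cells from healthy donors were exposed to compound for 72 hours, at concentrations up to a highest dose of 100 μM. Viability is given as a percentage of untreated PBMC control.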

The nature of data set [14]: Cytotoxicity against human PBMC cells assessed as reduction in cell viability at 0.006 to 4 uM measured after 72 hrs by CellTiter96 Aqueous One Solution cell proliferation assay. The data set is classed as toxicity, cell-based. The settings on record: dose 0.006-4 µM.
Data set [15] is described as follows: Cytotoxicity against human PBMC cells assessed as reduction in cell viability measured after 72 hrs by CellTiter96 Aqueous One Solution cell proliferation assay. The data set is classed as toxicity, cell-based. The essentials: as §3

`Cc1ccc2oc(=O)c(-c3nc4cc(C5=NCCN5)ccc4[nH]3)c(Cl)c2c1`: the EC50 (in the data set with Sindbis virus; in the data set with Zika virus; in the data set on Human coronavirus OC43; in [2]; with Human alphaherpesvirus 1; in data set [5]) was greater than 100 µM throughout. The EC50 in the data set with Influenza B virus, in the data set with Human coronavirus 229E, with Yellow fever virus, with Influenza A virus [9] and in the data set on Influenza A virus [10] was greater than 100 µM throughout. Besides, the CC50 at 72 h was determined as 77 µM in data set [1] and 10 µM in data set [8]. Also, the IC50 was 190 µM in [3]; 5.8 µM in data set [4]; 31.7 µM in the data set on NCI-H460; 6.4 µM in the data set on Z-138; 9.1 µM with LN-229; 21.5 µM with HL-60. For the same compound, the IC50 stood at 9.9 µM in the data set with K562, 350 µM in data set [6] and 10.2 µM with CAPAN-1. The Activity in data set [7] was found to be 47.1 mmol/mmol. Further, the CC50 in the data set with Huh-7 is less than 0.8 µM.
Turning to `O=c1oc2ccccc2c(Cl)c1-c1nc2cc(C3=NCCCN3)ccc2[nH]1`, the EC50 (with Sindbis virus; in the data set with Zika virus; with Human coronavirus OC43; in data set [2]; with Human alphaherpesvirus 1; in data set [5]) was greater than 100 µM in each case. The concentration for a half-maximal effect (EC50) with Influenza B virus, in the data set with Human coronavirus 229E, in the data set with Yellow fever virus, in the data set with Influenza A virus [9] and in the data set with Influenza A virus [10] was greater than 100 µM in each case. Further, the CC50 at 72 h in [1] turned out to be 87.4 µM; in data set [8] it was 81.7 µM. Moreover, the IC50 was 70 µM in data set [3]; 19.1 µM in data set [4]; greater than 100 µM with NCI-H460; 44.5 µM with Z-138; greater than 100 µM with LN-229; 53.5 µM in the data set with HL-60. The IC50 is greater than 100 µM in the data set on K562, 290 µM in data set [6] and 69.2 µM with CAPAN-1. Further, in data set [7], the Activity was 38.3 mmol/mmol. Moreover, the CC50 in the data set with Huh-7 was determined as 61.7 µM.
Turning to `COC(=O)Nc1nc2cc(C(=O)c3cccs3)ccc2[nH]1` [NOCODAZOLE], the IC50 in data set [4] was 0.47 µM; with NCI-H460, 0.25 µM; in the data set with Z-138, 0.31 µM; with LN-229, 0.1 µM; in the data set with HL-60 it was 0.1 µM; with K562, 0.07 µM. The IC50 in the data set on HCT-116 and in the data set with CAPAN-1 was 0.13 µM each time.
As for `CCN(CC)c1ccc2cc(-c3nc4cc(C5=NCCN5)ccc4[nH]3)c(=O)oc2c1.Cl`, the concentration for a half-maximal effect (EC50) (in the data set on Sindbis virus; with Zika virus; in the data set with Human coronavirus OC43; in data set [2]; in the data set on Human alphaherpesvirus 1; in [5]) was greater than 100 µM in each case. In addition, the EC50 with Influenza B virus, with Human coronavirus 229E, with Yellow fever virus, in the data set on Influenza A virus [9] and with Influenza A virus [10] was greater than 100 µM in each case. For the same compound, the CC50 at 72 h in data set [1] is 5.1 µM; in [8], less than 0.8 µM. For the same compound, the Drug uptake entry in data set [11] and in [12] was “Active” throughout. For the same compound, the IC50 turned out to be 140 µM in [3]; 0.3 µM in data set [4]; 1.8 µM with NCI-H460; 1.5 µM with Z-138; 1.4 µM in the data set with LN-229; 2.1 µM in the data set on HL-60. The IC50 with K562 came out at 1.9 µM; in data set [6], 170 µM; in the data set with CAPAN-1 it was 1.7 µM. For the same compound, the Activity in [13] was 60%; in data set [14] it was greater than 80%; in data set [7], 28.4 mmol/mmol. In addition, the IC50 at 72 h in data set [15] came to 1.6 µM. Besides, the CC50 with Huh-7 was less than 0.8 µM.
